The source made the active and inactive calls. No cut-off for these calls is given here.
Assays:
Homo sapiens = species: Homo sapiens; test: Selectivity ratio of Ki for human delta opioid receptor to Ki for human kappa opioid receptor
Mu-type opioid receptor [1] = target: T1, Mu-type opioid receptor (Homo sapiens, UniProt P35372); test: Displacement of [3H]DAMGO from human mu opioid receptor expressed in CHO cells after 60 mins by liquid scintillation counting; format: cell-based
[2] = target: Delta-type opioid receptor (Homo sapiens, UniProt P41143); test: Displacement of [3H]naltrindole from human delta opioid receptor expressed in CHO cells after 3 hrs by liquid scintillation counting; format: cell-based
Procedure, shortened: (§1)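 Membranes from CHO cells stably expressing one human opioid receptor, incubated at 25 °C in 50 mM Tris-HCl pH 7.5 with radioligand: [3H]DAMGO 0.25 nM (60 min), [3H]U69,593 1 nM (60 min), [3H]naltrindole 0.2 nM (3 h). […] Filtered on glass fibre (PEI-soaked for kappa), washed, scintillation counted; IC50 by log-probit fit, Ki via Cheng–Prusoff.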

[3] = target: T2, Kappa-type opioid receptor (Homo sapiens, UniProt P41145); test: Displacement of [3H]U69593 from human kappa opioid receptor expressed in CHO cells after 60 mins by liquid scintillation counting; format: cell-based; procedure, shortened: as §1
[4] = target: T2, Kappa-type opioid receptor; test: Antagonist activity at human kappa opioid receptor expressed in CHO cells assessed as inhibition of U50488-stimulated [35S]GTPgammaS binding; format: functional, cell-based
[5] = target: T2, Kappa-type opioid receptor; test: Agonist activity at human kappa opioid receptor expressed in CHO cells assessed as maximal stimulation of [35S]GTPgammaS binding relatiev to U50488; format: functional, cell-based
Procedure, shortened: (§2)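 Agonist mode: 12 concentrations of each compound incubated with CHO cells expressing the receptor named in the line; agonist-stimulated [35S]GTPγS binding measured.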

[6] = Chemical stability assessed as hydrolysis half life in presence of porcine liver esterase; format: ADME; settings: pig, isolated protein
Mu-type opioid receptor [7] = target: T1, Mu-type opioid receptor; test: Antagonist activity at human mu opioid receptor expressed in CHO cells assessed as inhibition of DAMGO-stimulated [35S]GTPgammaS binding; format: functional, cell-based
[8] = Chemical stability at pH 7.4 buffer assessed as hydrolysis half life; format: physicochemical
Mu-type opioid receptor [9] = target: T1, Mu-type opioid receptor; test: Agonist activity at human mu opioid receptor expressed in CHO cells assessed as maximal stimulation of [35S]GTPgammaS binding relatiev to DAMGO; format: functional, cell-based
Procedure, shortened: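 12 concentrations of each compound incubated with CHO cells expressing the mu receptor; [35S]GTPγS binding stimulation measured, maximal stimulation taken as Emax.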

[10] = target: T2, Kappa-type opioid receptor; test: Agonist activity at human kappa opioid receptor expressed in CHO cells assessed as stimulation of [35S]GTPgammaS binding; format: functional, cell-based; procedure, shortened: as §2
Mu-type opioid receptor [11] = target: T1, Mu-type opioid receptor; test: Agonist activity at human mu opioid receptor expressed in CHO cells assessed as stimulation of [35S]GTPgammaS binding; format: functional, cell-based
Mu-type opioid receptor [12] = target: T1, Mu-type opioid receptor; test: Antagonist activity at human mu opioid receptor expressed in CHO cells assessed as inhibition of DAMGO-stimulated [35S]GTPgammaS binding at 10 uM; format: functional, cell-based

T2 sequence (P41145 whole entry): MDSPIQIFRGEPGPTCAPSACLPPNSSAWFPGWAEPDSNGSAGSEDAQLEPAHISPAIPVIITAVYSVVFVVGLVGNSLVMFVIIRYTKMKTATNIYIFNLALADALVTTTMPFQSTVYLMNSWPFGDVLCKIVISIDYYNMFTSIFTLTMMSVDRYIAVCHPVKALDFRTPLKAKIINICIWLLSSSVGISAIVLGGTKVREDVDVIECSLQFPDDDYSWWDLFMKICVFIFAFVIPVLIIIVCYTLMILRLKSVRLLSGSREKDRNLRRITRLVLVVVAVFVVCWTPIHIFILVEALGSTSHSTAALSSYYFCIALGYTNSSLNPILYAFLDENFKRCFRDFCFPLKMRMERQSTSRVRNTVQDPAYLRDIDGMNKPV
T1 sequence (P35372 whole entry): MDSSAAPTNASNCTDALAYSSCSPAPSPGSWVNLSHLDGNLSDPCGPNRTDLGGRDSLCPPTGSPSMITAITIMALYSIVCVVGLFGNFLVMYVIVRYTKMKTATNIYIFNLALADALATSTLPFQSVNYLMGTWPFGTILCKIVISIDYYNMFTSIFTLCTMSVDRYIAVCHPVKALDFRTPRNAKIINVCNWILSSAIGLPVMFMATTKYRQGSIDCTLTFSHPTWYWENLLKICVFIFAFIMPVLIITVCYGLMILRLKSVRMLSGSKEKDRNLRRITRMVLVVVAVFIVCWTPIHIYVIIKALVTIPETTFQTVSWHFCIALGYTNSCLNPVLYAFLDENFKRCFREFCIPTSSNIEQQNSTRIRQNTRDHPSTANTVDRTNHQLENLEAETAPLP
Delta-type opioid receptor, sequence (P41143 whole entry): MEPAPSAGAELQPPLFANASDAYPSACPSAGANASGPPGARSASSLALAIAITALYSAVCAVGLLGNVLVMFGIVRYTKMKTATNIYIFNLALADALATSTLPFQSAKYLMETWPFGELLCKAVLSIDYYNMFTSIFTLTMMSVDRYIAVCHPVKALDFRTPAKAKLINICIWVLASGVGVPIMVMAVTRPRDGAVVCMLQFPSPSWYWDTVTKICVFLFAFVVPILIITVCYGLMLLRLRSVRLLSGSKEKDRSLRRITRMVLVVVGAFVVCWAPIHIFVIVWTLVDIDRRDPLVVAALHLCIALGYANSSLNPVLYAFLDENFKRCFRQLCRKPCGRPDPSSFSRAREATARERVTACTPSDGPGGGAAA

SMILES	Ratio Ki (Homo sapiens)	Ki (Mu-type opioid receptor [1]) [nM]	Ki [2] [nM]	Ki [3] [nM]	IC50 [4]	Imax [4]	Emax [5] [%]	t1/2 [6] [min]	Imax (Mu-type opioid receptor [7])	t1/2 [8] [min]	Emax (Mu-type opioid receptor [9]) [%]	IC50 (Mu-type opioid receptor [7]; cho)	EC50 [10] [nM]	EC50 (Mu-type opioid receptor [11]) [nM]	IC50 (Mu-type opioid receptor [7]; read-out: IC50) [nM]	Imax (Mu-type opioid receptor [12]) [%]
CC(C)(CCCCCCC(C)(C)C(=O)Oc1ccc2c(c1)[C@@]13CCCC[C@H]1[C@@H](C2)N(CC1CCC1)CC3)C(=O)O	22	47	390	18	–	–	–	–	–	–	–	–	–	–	–	–
CC(C)(CCCCCCC(C)(C)C(=O)Oc1ccc2c(c1)[C@@]13CCCC[C@H]1[C@@H](C2)N(CC1CCC1)CC3)C(=O)OCc1ccccc1	45	8.6	210	4.7	–	–	–	–	–	–	–	–	–	–	–	–
O=C(CCCCCCCCC(=O)Oc1ccc2c(c1)[C@@]13CCCC[C@H]1[C@@H](C2)N(CC1CCC1)CC3)Oc1ccc2c(c1)[C@@]13CCCC[C@H]1[C@@H](C2)N(CC1CCC1)CC3	90	–	–	–	Not Active	inactive	65	110	44%	46	–	–	–	–	–	–
O=C(O)CCCCCCCCC(=O)Oc1ccc2c(c1)[C@@]13CCCC[C@H]1[C@@H](C2)N(CC1CCC1)CC3	–	0.71	18	0.29	Not Active	inactive	75	–	inactive	–	110	Not Active	2.8	3	–	–
CC(CCCCCCC(C)C(=O)Oc1ccc2c(c1)[C@@]13CCCC[C@H]1[C@@H](C2)N(CC1CCC1)CC3)C(=O)Oc1ccc2c(c1)[C@@]13CCCC[C@H]1[C@@H](C2)N(CC1CCC1)CC3 (stereo partly drawn)	60	0.95	37	0.62	Not Active	inactive	54	131	50%	83	26	–	7.3	7.1	140	–
CC(CCCCC(C)C(=O)Oc1ccc2c(c1)[C@@]13CCCC[C@H]1[C@@H](C2)N(CC1CCC1)CC3)C(=O)Oc1ccc2c(c1)[C@@]13CCCC[C@H]1[C@@H](C2)N(CC1CCC1)CC3 (stereo partly drawn)	23	2.9	50	2.2	–	–	–	114	–	221	–	–	–	–	–	–
CC(CCCCCCC(C)C(=O)Oc1ccc2c(c1)[C@@]13CCCC[C@H]1[C@@H](C2)N(CC1CCC1)CC3)C(=O)O (stereo partly drawn)	48	0.46	20	0.42	Not Active	inactive	58	–	–	–	25	Not Active	4.9	13	–	48
C=CCN1CC[C@]23c4c5ccc(OC(=O)CCCCCCCCC(=O)Oc6ccc7c(c6)[C@@]68CCCC[C@H]6C(C7)N(CC6CCC6)CC8)c4O[C@H]2CCC[C@H]3[C@H]1C5	300	0.43	39	0.13	Not Active	inactive	86	–	73%	–	34	–	1.6	2	25	–
COC(=O)C(C)CCCCCCC(C)C(=O)Oc1ccc2c(c1)[C@@]13CCCC[C@H]1[C@@H](C2)N(CC1CCC1)CC3 (stereo partly drawn)	45	1.7	42	0.94	–	–	–	–	–	–	–	–	–	–	–	–
CC(C)(CCCCCCC(C)(C)C(=O)Oc1ccc2c(c1)[C@@]13CCCC[C@H]1[C@@H](C2)N(CC1CCC1)CC3)C(=O)Oc1ccc2c(c1)[C@@]13CCCC[C@H]1[C@@H](C2)N(CC1CCC1)CC3	32	0.47	15	0.47	Not Active	inactive	60	100	50%	101	40	–	6.4	11	81	–

From ChEMBL document CHEMBL1154777 (J Med Chem, 2009)
